Measured values taken from paper PMC10433355 (ACS Omega, 2023).
Several values for one entry are separate records, joined by “and”; a condition that tells them apart may be missing. Equal values may be shown once.

What was measured:
human recombinant COX-2 = biological target: T1, human recombinant COX-2 (Homo sapiens, UniProt P35354); assay: In vitro COX-2 inhibition assay; type: biochemical; details: for SI (selectivity index / selectivity ratio): IC50 COX-1 divided by IC50 COX-2; for IC50: IC50 COX-2
T1 sequence (P35354 18-604): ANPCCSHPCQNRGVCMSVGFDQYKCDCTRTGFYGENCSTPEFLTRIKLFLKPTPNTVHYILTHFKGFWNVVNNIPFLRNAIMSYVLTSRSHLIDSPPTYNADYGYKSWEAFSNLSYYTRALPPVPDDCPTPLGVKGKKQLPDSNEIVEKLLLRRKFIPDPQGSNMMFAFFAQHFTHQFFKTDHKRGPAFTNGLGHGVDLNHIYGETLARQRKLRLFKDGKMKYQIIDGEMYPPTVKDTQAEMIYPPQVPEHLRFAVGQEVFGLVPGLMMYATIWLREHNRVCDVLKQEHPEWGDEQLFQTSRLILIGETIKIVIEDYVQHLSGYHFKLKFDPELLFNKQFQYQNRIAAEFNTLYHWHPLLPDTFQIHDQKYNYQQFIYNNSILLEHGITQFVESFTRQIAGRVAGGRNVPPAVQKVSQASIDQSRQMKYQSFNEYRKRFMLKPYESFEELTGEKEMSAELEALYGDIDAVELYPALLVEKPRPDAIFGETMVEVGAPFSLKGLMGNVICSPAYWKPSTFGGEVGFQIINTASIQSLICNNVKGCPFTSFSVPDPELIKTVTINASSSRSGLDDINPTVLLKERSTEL

Hep3B = assay: MTS assay, hepatocellular carcinoma Hep3B; type: cell-based; details: Homo sapiens, 72 h, read-out: IC50 Hep3B
Method in brief: (§1)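 Cells grown in RPMI 1640 with 10% FBS, 1% penicillin/streptomycin and 1% L-glutamine, trypsinised and counted by hemocytometer. Seeded at 1 × 10^3 cells/well and left 24 h at 37 °C. Test compound added at 300, 100, 50 and 10 µM for 72 h at 37 °C, then removed. […] Triplicate, mean ± SD.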

CaCo-2 = assay: MTS assay, colorectal adenocarcinoma Caco-2; type: cell-based; details: Homo sapiens, Caco-2, 72 h, read-out: IC50 CaCo-2
Method in brief: as §1

[1] = MTS cytotoxicity assay, normal cell line LX-2; type: cell-based; details: human, LX-2 cells (normal cell line), CC50 LX-2, normal cell line
Method in brief: (§2)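 LX-2 cells seeded at 1 × 10^3 cells/well and left 24 h at 37 °C. Exposed to test compound at 300, 100, 50 and 10 µM for 72 h at 37 °C, with 5-FU as positive control. […] Triplicate, mean ± SD.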

COX-1 = biological target: T2, COX-1 (Ovis aries, UniProt P05979); assay: In vitro COX-1 inhibition assay; type: biochemical, ovine
T2 sequence (P05979 25-600): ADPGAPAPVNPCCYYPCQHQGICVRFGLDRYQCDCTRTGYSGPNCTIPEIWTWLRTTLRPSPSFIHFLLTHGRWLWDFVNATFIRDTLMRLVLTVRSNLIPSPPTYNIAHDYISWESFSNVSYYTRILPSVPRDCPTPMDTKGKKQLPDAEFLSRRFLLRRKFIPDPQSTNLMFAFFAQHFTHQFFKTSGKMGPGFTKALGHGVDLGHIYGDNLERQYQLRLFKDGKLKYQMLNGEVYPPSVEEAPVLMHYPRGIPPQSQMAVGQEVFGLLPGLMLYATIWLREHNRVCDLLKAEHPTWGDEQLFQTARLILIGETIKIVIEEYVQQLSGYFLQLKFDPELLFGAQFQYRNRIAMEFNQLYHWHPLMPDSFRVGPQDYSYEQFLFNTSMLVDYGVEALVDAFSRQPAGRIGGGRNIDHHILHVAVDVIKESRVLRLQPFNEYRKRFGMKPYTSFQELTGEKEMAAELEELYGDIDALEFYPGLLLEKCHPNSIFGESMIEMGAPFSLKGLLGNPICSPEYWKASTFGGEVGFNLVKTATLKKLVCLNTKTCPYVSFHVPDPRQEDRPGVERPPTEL

HepG2 = assay: MTS assay, hepatocellular carcinoma HepG2; type: cell-based; details: Homo sapiens, HepG2, 72 h, read-out: IC50 HepG2
Method in brief: as §1

COLO205 = assay: MTS assay, colon adenocarcinoma COLO205; type: cell-based; details: Homo sapiens, COLO 205, 72 h, read-out: IC50 COLO205
Method in brief: as §1

HeLa = assay: MTS assay, cervical adenocarcinoma HeLa; type: cell-based; details: Homo sapiens, 72 h, read-out: IC50 HeLa
Method in brief: as §1

MCF-7 = assay: MTS assay, breast carcinoma MCF-7; type: cell-based; details: Homo sapiens, MCF7, 72 h, read-out: IC50 MCF-7
Method in brief: as §1

B16F1 = assay: MTS assay, melanoma B16F1; type: cell-based; details: Mus musculus, B16-F1, 72 h, read-out: IC50 B16F1
Method in brief: as §1

Hek293t cells = assay: MTS cytotoxicity assay, normal cell line Hek293t; type: cell-based; details: read-out: CC50 Hek293t, 72 h
Method in brief: as §1

LX-2 cells = assay: MTS cytotoxicity assay, normal cell line LX-2; type: cell-based; details: read-out: CC50 LX-2, normal cell line
Method in brief: as §2

Compound	SI (selectivity index / selectivity ratio) (human recombinant COX-2)	IC50 (human recombinant COX-2)	IC50 (Hep3B) [µM]	IC50 (CaCo-2) [µM]	IC50 (COX-1) [µM]	IC50 (HepG2) [µM]	IC50 (COLO205) [µM]	IC50 (HeLa) [µM]	IC50 (MCF-7) [µM]	IC50 (B16F1) [µM]	CC50 at 72 h [1] [µM]	CC50 (Hek293t cells) [µM]	CC50 (LX-2 cells) [µM]
COc1cc(NC(=O)c2sc(-c3cccc(OC)c3)nc2C)cc(OC)c1 [2d, N-(3,5-Dimethoxyphenyl)-2-(3-methoxyphenyl)-4-methylthiazole-5-carboxamide]	0.685	2.3 ± 0.25 µM	> 300	> 300	1.57 ± 0.8	> 300	> 300	> 300	144 ± 2.03	> 300	> 300		
COc1cccc(-c2nc(C)c(C(=O)Nc3ccccc3)s2)c1 [2f, 2-(3-Methoxyphenyl)-4-methyl-N-phenylthiazole-5-carboxamide]	0.630	3.26 ± 1.02 µM	> 300	> 300	2.06 ± 1.21	> 300	> 300	> 300	> 300	> 300	> 300		
COc1cccc(-c2nc(C)c(C(=O)Nc3cc(OC)ccc3OC)s2)c1 [2h, N-(2,5-Dimethoxyphenyl)-2-(3-methoxyphenyl)-4-methylthiazole-5-carboxamide]	0.272	1.23 ± 0.85 µM	> 300	> 300	0.335 ± 0.19	> 300	> 300	250.8 ± 2.42	> 300	> 300	> 300		
COc1cccc(-c2nc(C)c(C(=O)Nc3ccc(Oc4ccccc4OC)cc3)s2)c1 [2i, N-(4-(2-Methoxyphenoxy)phenyl)-2-(3-methoxyphenyl)-4-methylthiazole-5-carboxamide]	0.651	3.24 ± 1.11 µM	> 300	> 300	2.11 ± 1.08	> 300	> 300	> 300	> 300	> 300	> 300		
O=c1[nH]cc(F)c(=O)[nH]1 [5-FU, reference compound]												4.06 ± 1.82	8.45 ± 2.02

The next lines start with results.

SI (selectivity index / selectivity ratio) (human recombinant COX-2)	IC50 (human recombinant COX-2)	IC50 (Hep3B) [µM]	IC50 (CaCo-2) [µM]	IC50 (COX-1) [µM]	IC50 (HepG2) [µM]	IC50 (COLO205) [µM]	IC50 (HeLa) [µM]	IC50 (MCF-7) [µM]	IC50 (B16F1) [µM]	Compound	CC50 at 72 h [1] [µM]	CC50 (Hek293t cells) [µM]	CC50 (LX-2 cells) [µM]
2.766 and 2.76	0.95 µM and 0.958 µM	> 300	> 300	2.65 ± 0.78	60.8 ± 2.76	> 300	> 300	> 300	> 300	COc1cccc(-c2nc(C)c(C(=O)Nc3cc(OC)c(OC)c(OC)c3)s2)c1 [2a, 2-(3-Methoxyphenyl)-4-methyl-N-(3,4,5-trimethoxyphenyl)thiazole-5-carboxamide]	> 300		
1.251	0.19 µM and 0.191 µM	> 300	> 300	0.239 ± 0.18	> 300	30.8 ± 0.49	> 300	> 300	74.2 ± 2.44	COc1cccc(-c2nc(C)c(C(=O)Nc3ccc(C(C)(C)C)cc3)s2)c1 [2b, N-(4-(tert-Butyl)phenyl)-2-(3-methoxyphenyl)-4-methylthiazole-5-carboxamide]	203.7 ± 1.89	117 ± 2.05	
0.095	2.91 ± 1.08 µM	> 300	> 300	0.278 ± 0.02	> 300	> 300	> 300	> 300	> 300	COc1cccc(-c2nc(C)c(C(=O)Nc3ccc(OC)c(OC)c3)s2)c1 [2c, N-(3,4-Dimethoxyphenyl)-2-(3-methoxyphenyl)-4-methylthiazole-5-carboxamide]	> 300		
0.723	2.12 ± 1.48 µM	202.1 ± 1.99	> 300	1.53 ± 0.92	> 300	> 300	223 ± 2.58	163 ± 2.88	> 300	COc1cccc(-c2nc(C)c(C(=O)Nc3ccc(SC)cc3)s2)c1 [2e, 2-(3-Methoxyphenyl)-4-methyl-N-(4-(methylthio)phenyl)thiazole-5-carboxamide]	> 300		
1.507	0.957 ± 0.17 µM	299.2 ± 2.05	> 300	1.44 ± 0.51	> 300	> 300	> 300	> 300	> 300	COc1cccc(-c2nc(C)c(C(=O)Nc3cccc(C(F)(F)F)c3)s2)c1 [2j, 2-(3-Methoxyphenyl)-4-methyl-N-(3-(trifluoromethyl)phenyl)thiazole-5-carboxamide]	> 300		
